Tests used:
rats = settings: 2.3 mmol/kg; cited from earlier work
[1] = Octanol–water partition coefficient study; assay type: physicochemical; settings: 1-octanol/phosphate-buffered saline
Procedure, shortened: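 The 18F test compound (20 µL, ~10–20 µCi in saline) was added to 5 mL each of 1-octanol and phosphate-buffered saline at pH 6.4, 7.0, 7.4 or 8.4. The mixture was vortexed 1 min and centrifuged 5 min.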

CWR22rv1 xenografts [2] = test: Single-isotope in vivo biodistribution; set-up: species or system mice; settings: for Tumor uptake of the tracer: tail vein, nude mice
Procedure, shortened: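 Nude mice (20–25 g) carried CWR22rv1 tumours grown from 5 × 10^6 cells in medium/Matrigel, injected s.c. at the right forelimb. They received 3.7–5.5 MBq (100–150 µCi) of the 18F test compound in 200 µL saline by tail vein; dose per animal came from syringe readings before and after injection. Organs were harvested at 1, 2, 3 and 4 h and γ-counted (400–600 keV, decay-corrected) for %ID/g and tumour-to-organ ratios; n = 3 per time point, mean ± SD.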

CWR22rv1 xenografts [3] = test: Small-animal PET 1 h after tail vein injection; assay type: in vivo, mice; settings: 1 h after administration via tail vein
Procedure, shortened: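 CWR22rv1-xenografted nude mice, not fasted, received 11.1 MBq (300 µCi) of the 18F test compound by tail vein. They were held under 2% isoflurane in oxygen (2 L/min) and scanned on a small-animal PET at 1 h for 5 min, using a 350–700 keV window and 6 ns coincidence window. Images were corrected for nonuniformity, dead time and decay, but not for attenuation, scatter or partial volume. %ID/g came from a phantom-derived calibration factor.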

CWR22rv1 tumors = test: Dual-isotope comparative biodistribution; assay type: in vivo, mice; settings: 1 h after simultaneous tail vein injection
Procedure, shortened: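 Nude mice bearing subcutaneous CWR22rv1 xenografts received, by tail vein, 200 µL saline containing 3.7 MBq of the 18F test compound and about 0.0037 MBq 14C-acetate, and were euthanized 1 h later. 18F was γ-counted (400–600 keV, decay-corrected). Samples were then solubilised and held 1 d at 4°C, and 14C was read by liquid scintillation with external-standard quench correction. %ID/g = activity/decay-corrected injected activity/organ weight; n = 4, mean ± SD.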

CC(F)C(=O)O (stereo not shown) [FPA]
Acute toxicity (rats): no acute toxicity

CC([18F])C(=O)O (stereo not shown) [^18F-FPA, 2-^18F-fluoropropionic acid]
logP ([1]; pH 6.4): −2.89 ± 0.02 | logP ([1]; pH 7.0): −3.08 ± 0.04 | logP ([1]; pH 7.4): −2.97 ± 0.13 | logP ([1]; pH 8.4): −3.07 ± 0.03 | Tumor-to-organ ratio, heart (CWR22rv1 xenografts [2]; 1, 2, 3, and 4 h after injection): around 0.95 | Tumor uptake of the tracer (CWR22rv1 xenografts [2]; 1 h after injection): 5.52 ± 0.35 %ID/g | Tumor uptake of the tracer (CWR22rv1 xenografts [2]; 2 h after injection): 5.53 ± 0.42 %ID/g | Tumor uptake of the tracer (CWR22rv1 xenografts [2]; 3 h after injection): 5.74 ± 0.54 %ID/g | Tumor uptake of the tracer (CWR22rv1 xenografts [2]; 4 h after injection): 5.34 ± 0.19 %ID/g | Defluorination in vivo (CWR22rv1 xenografts [2]; PET and biodistribution studies, low bone uptake): no evidence of defluorination | Uptake in the brain (PET) (CWR22rv1 xenografts [3]): 4.6 %ID/g | Uptake in the heart (PET) (CWR22rv1 xenografts [3]): 4.0 %ID/g | Uptake in the tumor (PET) (CWR22rv1 xenografts [3]; CWR22rv1 tumor): 4.4 %ID/g | Tumor-to-organ ratio, Blood (CWR22rv1 tumors): 1.03 | Tumor-to-organ ratio, Bone (CWR22rv1 tumors): 4.23 | Tumor-to-organ ratio, Brain (CWR22rv1 tumors): 1.27 | Tumor-to-organ ratio, Kidneys (CWR22rv1 tumors): 1.70 | Tumor-to-organ ratio, Large intestine (CWR22rv1 tumors): 1.91 | Tumor-to-organ ratio, Liver (CWR22rv1 tumors): 1.26 | Tumor-to-organ ratio, Lungs (CWR22rv1 tumors): 1.77 | Tumor-to-organ ratio, Muscle (CWR22rv1 tumors): 1.94 | Tumor-to-organ ratio, Small intestine (CWR22rv1 tumors): 1.62 | Tumor-to-organ ratio, Spleen (CWR22rv1 tumors): 1.62 | Tumor-to-organ ratio, Stomach (CWR22rv1 tumors): 2.80 | Tumor-to-organ ratio, Tumor (CWR22rv1 tumors): 1.00 | Tumor-to-organ ratio, heart (CWR22rv1 tumors): 1.30 | %ID/g, Blood (CWR22rv1 tumors; n = 4): 6.88 ± 0.64 %ID/g | %ID/g, Bone (CWR22rv1 tumors; n = 4): 1.68 ± 0.54 %ID/g | %ID/g, Brain (CWR22rv1 tumors; n = 4): 5.57 ± 0.33 %ID/g | %ID/g, Heart (CWR22rv1 tumors; n = 4): 5.46 ± 0.63 %ID/g | %ID/g, Kidneys (CWR22rv1 tumors; n = 4): 4.17 ± 0.60 %ID/g | %ID/g, Large intestine (CWR22rv1 tumors; n = 4): 3.71 ± 1.09 %ID/g | %ID/g, Liver (CWR22rv1 tumors; n = 4): 5.61 ± 0.50 %ID/g | %ID/g, Lungs (CWR22rv1 tumors; n = 4): 4.00 ± 0.26 %ID/g | %ID/g, Muscle (CWR22rv1 tumors; n = 4): 3.66 ± 0.50 %ID/g | %ID/g, Small intestine (CWR22rv1 tumors; n = 4): 4.37 ± 1.15 %ID/g | %ID/g, Spleen (CWR22rv1 tumors; n = 4): 4.36 ± 0.85 %ID/g | %ID/g, Stomach (CWR22rv1 tumors; n = 4): 2.53 ± 1.04 %ID/g | %ID/g, Tumor (CWR22rv1 tumors; CWR22rv1 tumors, n = 4): 7.08 ± 0.80 %ID/g

— publication PMC4429801 (Journal of nuclear medicine : official publication, Society …, 2009)
